Assay results from publication PMC1182329 (Nucleic Acids Research, 2005).
Like-named read-outs stand apart in the source and are kept apart here.

Tests used:
[1] = tested on: CEM cells; test: Uptake kinetics with 125I-labeled conjugates; format: cell-based; conditions: slope of Hill plot of uptake data, 125I-labeled conjugate, room temperature, 30 s
Summary of the method: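 125I-labeled conjugate purified by gel filtration and C18 reverse phase, quantified at A260, and specific radioactivity set with unlabeled conjugate. 1 × 10^6 CEM cells exposed to varying concentrations at room temperature for 30 s, then filtered on glass fiber, washed with PBS. Internalized conjugate measured by gamma counting from specific radioactivity; nH taken from Hill plot slope.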

[2] = tested on: VSV-G pseudotyped HIV-1 in CEM cells
[3] = tested on: VSV-G pseudotyped HIV-1 virions; conditions: 1 h
[4] = tested on: TAR-RNA; test: Gel retardation assay; format: binding, HIV-1; conditions: compared with PNATAR–penetratin and PNATAR–tat conjugates; data not shown

`CC[C@H](C)[C@H](NC(=O)[C@H](CCCCN)NC(=O)[C@@H](NC(=O)[C@H](CCC(N)=O)NC(=O)[C@H](CCCNC(=N)N)NC(=O)[C@@H](N)CSSC[C@H](NC(C)=O)C(=O)NCCN(CC(=O)NCCN(CC(=O)NCCN(CC(=O)NCCN(CC(=O)NCCN(CC(=O)NCCN(CC(=O)NCCN(CC(=O)NCCN(CC(=O)NCCN(CC(=O)NCCN(CC(=O)NCCN(CC(=O)NCCN(CC(=O)NCCN(CC(=O)NCCN(CC(=O)NCCN(CC(=O)NCCN(CC(N)=O)C(=O)Cn1cc(C)c(=O)[nH]c1=O)C(=O)Cn1ccc(N)nc1=O)C(=O)Cn1cc(C)c(=O)[nH]c1=O)C(=O)Cn1cnc2c(N)ncnc21)C(=O)Cn1cnc2c(=O)[nH]c(N)nc21)C(=O)Cn1cnc2c(N)ncnc21)C(=O)Cn1ccc(N)nc1=O)C(=O)Cn1cc(C)c(=O)[nH]c1=O)C(=O)Cn1ccc(N)nc1=O)C(=O)Cn1cnc2c(=O)[nH]c(N)nc21)C(=O)Cn1cnc2c(=O)[nH]c(N)nc21)C(=O)Cn1cnc2c(N)ncnc21)C(=O)Cn1ccc(N)nc1=O)C(=O)Cn1ccc(N)nc1=O)C(=O)Cn1ccc(N)nc1=O)C(=O)Cn1cc(C)c(=O)[nH]c1=O)[C@@H](C)CC)C(=O)N[C@@H](Cc1c[nH]c2ccccc12)C(=O)N[C@@H](Cc1ccccc1)C(=O)N[C@@H](CCC(N)=O)C(=O)N[C@@H](CC(N)=O)C(=O)N[C@@H](CCCNC(=N)N)C(=O)N[C@@H](CCCNC(=N)N)C(=O)N[C@@H](CCSC)C(=O)N[C@@H](CCCCN)C(=O)N[C@@H](Cc1c[nH]c2ccccc12)C(=O)N[C@@H](CCCCN)C(=O)N[C@@H](CCCCN)C(=O)O` [PNATAR–penetratin] was tested, and the “Hill coefficient (nH) of uptake” value [1] was 1.8, the “inhibition of HIV-1 replication” value [2] was about 50% and the “inhibition of HIV-1 replication (words)” value [2] was “did not inhibit”. It also gave an IC50 ([2]; VSV-G pseudotyped in CEM cells, 48 h) of 800 nM, an IC50 ([2]; read-out: Antiviral efficacy IC50) of 800 nM and an IC50 [3] of 28 nM.
With `CC(=O)N[C@@H](CSSC[C@H](N)C(=O)NCC(=O)N[C@@H](CCCNC(=N)N)C(=O)N[C@@H](CCCCN)C(=O)N[C@@H](CCCCN)C(=O)N[C@@H](CCCNC(=N)N)C(=O)N[C@@H](CCCNC(=N)N)C(=O)N[C@@H](CCC(N)=O)C(=O)N[C@@H](CCCNC(=N)N)C(=O)N[C@@H](CCCNC(=N)N)C(=O)N[C@@H](CCCNC(=N)N)C(=O)N1CCC[C@H]1C(=O)N1CCC[C@H]1C(=O)N[C@@H](CCC(N)=O)C(=O)O)C(=O)NCCN(CC(=O)NCCN(CC(=O)NCCN(CC(=O)NCCN(CC(=O)NCCN(CC(=O)NCCN(CC(=O)NCCN(CC(=O)NCCN(CC(=O)NCCN(CC(=O)NCCN(CC(=O)NCCN(CC(=O)NCCN(CC(=O)NCCN(CC(=O)NCCN(CC(=O)NCCN(CC(=O)NCCN(CC(N)=O)C(=O)Cn1cc(C)c(=O)[nH]c1=O)C(=O)Cn1ccc(N)nc1=O)C(=O)Cn1cc(C)c(=O)[nH]c1=O)C(=O)Cn1cnc2c(N)ncnc21)C(=O)Cn1cnc2c(=O)[nH]c(N)nc21)C(=O)Cn1cnc2c(N)ncnc21)C(=O)Cn1ccc(N)nc1=O)C(=O)Cn1cc(C)c(=O)[nH]c1=O)C(=O)Cn1ccc(N)nc1=O)C(=O)Cn1cnc2c(=O)[nH]c(N)nc21)C(=O)Cn1cnc2c(=O)[nH]c(N)nc21)C(=O)Cn1cnc2c(N)ncnc21)C(=O)Cn1ccc(N)nc1=O)C(=O)Cn1ccc(N)nc1=O)C(=O)Cn1ccc(N)nc1=O)C(=O)Cn1cc(C)c(=O)[nH]c1=O` [PNATAR–tat-peptide] the IC50 [3] was 37 nM.
Ac-Cys-TCC-CAG-GCT-CAG-ATC-T [PNATAR] was tested, and the “binding pattern to TAR-RNA in gel shift assay” value [4] was “same binding pattern”.
